Source: ChEMBL document CHEMBL2331187, “Efficient synthesis of 3H,3'H-spiro[benzofuran-2,1'-isobenzofuran]-3,3'-dione as novel skeletons specifically for influenza virus type B inhibition” (Eur J Med Chem, 2013)

Assays:
Influenza B virus [1] = assay: Antiviral activity against Influenza B virus (B/Brisbane/60/2008) infected in MDCK cells assessed as inhibition of virus-induced cytopathogenicity at 1 hr post-infection measured after 3 days by fluorescein-diacetate based fluorimetric analysis; type: functional, cell-based; conditions: B/Brisbane/60/2008, MDCK
In short: (§1)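 Confluent MDCK monolayers were mock-infected or infected with about 50-100 PFU of influenza virus per well. At read-out the medium was removed and cells were stained with fluorescein diacetate in PBS for 20 min at 35 °C. Fluorescence was read at ex 485/em 538 nm. CC50 and EC50 were derived from the fluorescence, and the selectivity index was taken as CC50/EC50.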

Influenza B virus [2] = assay: Antiviral activity against Influenza B virus (B/Lee/40) infected in MDCK cells assessed as inhibition of virus-induced cytopathogenicity at 1 hr post-infection measured after 3 days by fluorescein-diacetate based fluorimetric analysis; type: functional, organism-based; conditions: B/Lee/1940, MDCK; in short: as §1
Influenza B virus [3] = assay: Antiviral activity against Influenza B virus (B/Taiwan/2/62) infected in MDCK cells assessed as inhibition of virus-induced cytopathogenicity at 1 hr post-infection measured after 3 days by fluorescein-diacetate based fluorimetric analysis; type: functional, organism-based; in short: as §1
Influenza B virus [4] = assay: Antiviral activity against Influenza B virus (B/Panama/45/1990) infected in MDCK cells assessed as inhibition of virus-induced cytopathogenicity at 1 hr post-infection measured after 3 days by fluorescein-diacetate based fluorimetric analysis; type: functional, cell-based; conditions: B/Panama/45/1990, MDCK; in short: as §1
Influenza A virus = assay: Antiviral activity against Influenza A virus (A/Taiwan/1/1986(H1N1)) infected in MDCK cells assessed as inhibition of virus-induced cytopathogenicity at 1 hr post-infection measured after 3 days by fluorescein-diacetate based fluorimetric analysis; type: functional, organism-based; in short: as §1
[5] = Cytotoxicity against MDCK cells after 3 days by fluorescein diacetate-based fluorimetric analysis; type: cell-based, Canis lupus familiaris; conditions: dog; in short: as §1
[6] = Selectivity ratio of CC50 for MDCK cells to EC50 for Influenza B virus (B/Panama/45/1990); type: ADME, cell-based; conditions: dog, read-out: Ratio CC50/EC50; in short: as §1

SMILES | EC50 (Influenza B virus [1]) | EC50 (Influenza B virus [2]) | EC50 (Influenza B virus [3]) | EC50 (Influenza B virus [4]) | EC50 (Influenza A virus) | CC50 at 72 h [5] | selectivity ratio [6]
O=C1OC2(Oc3cc4ccccc4cc3C2=O)c2ccccc21 (stereo not drawn) | 132 µM | 159 µM | 39.4 µM | 96.1 µM | 206 µM | > 500 µM | –
Cc1ccc2c(c1)C(=O)C1(OC(=O)c3ccccc31)O2 (stereo not drawn) | 28 µM | 32.8 µM | 24.8 µM | 7.6 µM | 32.9 µM | 293 µM | –
O=C1OC2(Oc3ccc(Cl)cc3C2=O)c2ccccc21 (stereo not drawn) | 28.6 µM | 38.8 µM | 21.7 µM | 7.8 µM | 25.2 µM | 153 µM | –
Cc1cc2c(c(C)c1C)C(=O)C1(OC(=O)c3ccccc31)O2 (stereo not drawn) | 103 µM | 254 µM | 23.2 µM | 11 µM | > 500 µM | > 500 µM | –
Cc1cc(C)c2c(c1)OC1(OC(=O)c3ccccc31)C2=O (stereo not drawn) | > 500 µM | > 500 µM | > 500 µM | > 500 µM | 11.4 µM | > 500 µM | –
Nc1ccc2c(c1)OC1(OC(=O)c3ccccc31)C2=O (stereo not drawn) | – | – | – | 27.4 µM | 49 µM | 305 µM | –
CCc1ccc2c(c1)C(=O)C1(OC(=O)c3ccccc31)O2 (stereo not drawn) | 25.4 µM | 31.2 µM | 9.3 µM | 7.5 µM | 28.1 µM | 112 µM | –
CCc1ccc2c(c1)OC1(OC(=O)c3ccccc31)C2=O (stereo not drawn) | 32.2 µM | 34.4 µM | 12.1 µM | 11.2 µM | 34.6 µM | 103 µM | –
O=C1OC2(Oc3ccc(-c4ccccc4)cc3C2=O)c2ccccc21 (stereo not drawn) | 12.1 µM | 14.1 µM | 10.8 µM | 6.6 µM | > 30.3 µM | 30.3 µM | < 5
Cc1cccc2c1OC1(OC(=O)c3ccccc31)C2=O (stereo not drawn) | 104 µM | 199 µM | 53 µM | 24.7 µM | 83.2 µM | > 500 µM | –
O=C1OC2(Oc3cc(-c4ccccc4)ccc3C2=O)c2ccccc21 (stereo not drawn) | – | – | – | < 6.2 µM | 7.6 µM | 36.3 µM | < 5
Cc1ccc2c(c1C)OC1(OC(=O)c3ccccc31)C2=O (stereo not drawn) | 23.5 µM | 32 µM | 28.9 µM | 9.9 µM | 7.1 µM | 370 µM | –
O=C1OC2(Oc3cc4c(cc3C2=O)CCC4)c2ccccc21 (stereo not drawn) | 4.8 µM | 10.6 µM | 5.7 µM | 2.1 µM | 9.8 µM | 80.4 µM | –
Cc1cc2c(cc1C)C1(OC2=O)Oc2cc(C(C)C)ccc2C1=O (stereo not drawn) | – | – | – | > 500 µM | 321 µM | > 500 µM | –
O=C1OC2(Oc3c(Cl)ccc(Cl)c3C2=O)c2ccccc21 (stereo not drawn) | – | – | – | 18.4 µM | 25.5 µM | 86 µM | –
NC12CC3CC(CC(C3)C1)C2 [AMANTADINE] | > 100 µM | > 100 µM | > 100 µM | > 100 µM | 0.6 µM | > 100 µM | –
NC(=O)c1nc(F)cnc1O [FAVIPIRAVIR] | 1.32 µM | 1.93 µM | 2.84 µM | 1.94 µM | 6.95 µM | > 100 µM | –
CC(C)c1ccc2c(c1)OC1(OC(=O)c3ccccc31)C2=O (stereo not drawn) | – | – | – | 44.9 µM | 148 µM | 314 µM | –
O=C1OC2(Oc3ccccc3C2=O)c2ccccc21 (stereo not drawn) | – | – | – | 88.1 µM | > 500 µM | > 500 µM | 20
O=C1OC2(Oc3c(Cl)cccc3C2=O)c2ccccc21 (stereo not drawn) | 96.3 µM | 227 µM | 61.4 µM | 21.7 µM | 174 µM | > 500 µM | –
O=C1OC2(Oc3c(cccc3-c3ccccc3)C2=O)c2ccccc21 (stereo not drawn) | 11.2 µM | 12.2 µM | 8.3 µM | 4.3 µM | 12.9 µM | 29.2 µM | < 5
CCCc1ccc2c(c1)C(=O)C1(OC(=O)c3ccccc31)O2 (stereo not drawn) | 27.6 µM | 33.7 µM | 25 µM | 9.8 µM | 30.8 µM | 100 µM | –
Cc1ccc(C)c2c1OC1(OC(=O)c3ccccc31)C2=O (stereo not drawn) | 42.7 µM | > 187 µM | 66.6 µM | > 187 µM | > 187 µM | 187 µM | –
Cc1ccc2c(c1)OC1(OC(=O)c3ccccc31)C2=O (stereo not drawn) | 46.9 µM | 59.9 µM | 31.2 µM | 25.7 µM | 27.8 µM | 376 µM | –
COc1ccc2c(c1)OC1(OC(=O)c3ccccc31)C2=O (stereo not drawn) | – | – | – | > 500 µM | > 500 µM | > 500 µM | –
O=C1OC2(Oc3cc(Cl)ccc3C2=O)c2ccccc21 (stereo not drawn) | – | – | – | > 500 µM | > 500 µM | > 500 µM | –
O=C1OC2(Oc3c(ccc4ccccc34)C2=O)c2ccccc21 (stereo not drawn) | – | – | – | < 6.2 µM | < 6.2 µM | 40.4 µM | –
COc1cccc2c1OC1(OC(=O)c3ccccc31)C2=O (stereo not drawn) | 81.1 µM | 58.2 µM | 42.3 µM | 23.6 µM | 126 µM | 253 µM | –
CCOC(=O)c1ccc2c(c1)C(=O)C1(OC(=O)c3ccccc31)O2 (stereo not drawn) | – | – | – | > 500 µM | > 500 µM | > 500 µM | –
